MsrA inhibitor = bovine MsrA inhibition; AID 651718; 360,000 compounds, 0.75% hits; purified bovine MsrA, absorbance read-out; inhibition, % at 15.5 µM;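 note: 0% = vehicle wells with enzyme and 100% = reference inhibitor wells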
PKA-R1A act = activates the PKA-R1A holoenzyme complex; activation, % at 11.4 µM; 340,000 compounds, 0.083% hits; P00514+P68181; AID 504707; PKA-R1A dissociation, Cy5-IP20 fluorescence polarization; scaled: DMSO 0%, 113 µM cGMP 100%;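 active = percent activation above the mean of all tested compounds plus 3 SD, cut at about 19% in these data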;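 note: higher means more PKAc released from R1A so a rise in polarization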
PKA-R2B act = PKA-R2B complex activation | activation, % at 11.4 µM | 340,000 compounds, 0.079% hits | PKA-R2B holoenzyme dissociation, Cy5-IP20 fluorescence polarization; R2B truncated from residue 108, S112A mutant; 0% DMSO only, 100% 113 µM cGMP;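 active = activation above a cutoff set at the mean over all compounds plus 3 SD, cut at about 18% in these data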;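 note: higher means more holoenzyme dissociation and a rise in polarization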
Target sequence (P31323 whole entry, looked up, other chains not shown, the tested form may be a part): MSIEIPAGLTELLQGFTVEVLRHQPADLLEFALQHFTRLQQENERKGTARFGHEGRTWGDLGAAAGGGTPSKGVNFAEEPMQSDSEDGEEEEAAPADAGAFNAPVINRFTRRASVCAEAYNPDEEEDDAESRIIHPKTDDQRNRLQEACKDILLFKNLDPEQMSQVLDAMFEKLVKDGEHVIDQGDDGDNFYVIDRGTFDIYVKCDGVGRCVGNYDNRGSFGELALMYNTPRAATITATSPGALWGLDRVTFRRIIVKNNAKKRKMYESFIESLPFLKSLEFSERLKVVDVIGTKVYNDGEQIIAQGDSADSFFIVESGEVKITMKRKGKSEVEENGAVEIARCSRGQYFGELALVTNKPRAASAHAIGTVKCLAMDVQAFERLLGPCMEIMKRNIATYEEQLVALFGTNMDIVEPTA
IMP-1 inh = blocks Pseudomonas aeruginosa IMP-1 metallo-beta-lactamase; purified IMP-1, nitrocefin hydrolysis, epi-absorbance fluorescence; inhibition, % at 5.6 µM; 290,000 compounds, 0.45% hits; AID 1556;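 active = inhibition above the mean plus 3 SD of all compounds in the same screening run, cut at about 4.5% in these data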;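 note: 0% = IMP-1 with DMSO and 100% = DMSO wells lacking enzyme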
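System – purified recombinant IMP-1 beta-lactamase · Input – IMP-1 dispensed at 0.2 nM · Timing – 15 min preincubation plus 25 min reaction at 25 °C · Signal – Epi-absorbance fluorescence, 480 nm excitation, 530 nm emission · Measure – percent IMP-1 inhibition derived from blank-referenced optical density · Controls – Enzyme-plus-DMSO low control, enzyme-free DMSO high control · Replication – singlicate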
VIM-2 inhibitor = blocks Pseudomonas aeruginosa VIM-2 metallo-beta-lactamase; purified VIM-2, nitrocefin hydrolysis, epi-absorbance fluorescence; inhibition, % at 5.6 µM; 290,000 compounds, 0.89% hits; AID 1527;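 active = inhibition above the mean of all tested compounds plus 3 SD, cutoff set per screening run, cut at about 7.5% in these data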;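 note: red hydrolysis product quenches plate fluorescence so inhibitors raise well fluorescence; 0% = enzyme with DMSO and 100% = DMSO without enzyme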
MsrA act = activates bovine MsrA enzyme | purified bovine MsrA, absorbance read-out | activation, % at 10.6 µM | 360,000 compounds, 0.3% hits | AID 602163; in the data active = activation above about 7.5%;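 note: 0% = vehicle and 100% = reference activator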
MsrA inh confirm = bovine MsrA inhibition, confirmed. shares compounds with MsrA inhibitor. purified bovine MsrA, absorbance read-out. inhibition, % at 15.5 µM. 2,300 compounds, 41% hits;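 note: coupled to thioredoxin reductase with NADPH and selenocystamine and DMSO as substrate; 0% = vehicle only and 100% = full effect of reference inhibitor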
Starred values were filed as active, the others as inactive; / = not tested or not shown. A selection: hits, their analogues and other compounds. The true share with any hit is near 2.1%. Cut-off read from the data, not from the text of the source, unless noted: active = inhibition above about 4.5%; inactive = the rest.

SMILES	MsrA inhibitor	PKA-R1A act	PKA-R2B act	IMP-1 inh	VIM-2 inhibitor	MsrA act	MsrA inh confirm
COc1cc(SC)ccc1C(=O)OCC(=O)NCC(C)C	0	-9	3	-1	-1	-2	/
COC(=O)[C@]12C[C@H](CC(=O)NCCc3ccccc3OC)C(=O)N(Cc3ccc4c(c3)OCO4)C1=C[C@H](COCc1ccccc1)O[C@@H]2C	1	/	/	/	/	/	/
CCOC(=O)CSc1nnc2c3ccccc3n(C)c2n1	2	8	-2	-3	4	-4	/
O=c1oc2c(-c3ccc([N+](=O)[O-])cc3)cc(O)cc2s1	7.5*	3	-14	-2	1	2	0
CCc1nccn1C(=O)c1cnn2c(C(F)F)cc(-c3ccc(C)cc3)nc12	4.8*	-11	6	-3	0	-9	26*
CN(C)c1ccc(/C=N/NC(=O)CCCCCNC(=O)c2ccccc2)cc1	4.8*	-8	-1	-3	-2	-7	3
Cc1nnc(SCC(=O)N2CCN(S(=O)(=O)c3ccccc3)CC2)n1Cc1ccccc1	1	-5	3	-4	-3	-1	/
CN1/C(=C/C(=O)C2CCC2)Sc2ccccc21	8.3*	-8	10	-3	-4	-4	5.9*
CC(=O)C1CCC2C3CCC4CC(=O)CCC4(C)C3C(C)(O)CC12C (stereo unspecified)	0	-5	3	/	/	-2	/
COc1ccc(/C=N/NC(=O)c2cc(-c3ccccc3)nc3ccccc23)c(C(=O)O)c1OC	4.7*	-9	-19	-2	0	-4	2
Cc1ccc(-c2nnc(Nc3ccc(C(=O)N(C)C)cc3)c3ccccc23)cc1S(=O)(=O)NCC1CCCO1 (stereo unspecified)	4.7*	3	-6	0	1	-3	3
OC(COc1ccc2ccccc2c1Br)Cn1ccnc1 (stereo unspecified)	0	-7	0	-4	-3	0	/
NS(=O)(=O)c1ccc(O)c(N2C(=O)c3cccc4c(C(=O)O)ccc(c34)C2=O)c1	5.0*	1	4	0	0	-1	4
CCN(CC)C1=CC(=[N+]2CCCC2)CC(C)(C)C1	5.7*	-2	1	-1	-1	-7	4
c1ccc(-c2onc3cc4c(cc23)OCCO4)cc1	5.1*	3	-9	-1	0	0	2
CCCCn1c(=N)c(S(=O)(=O)c2ccc(Br)cc2)cc2c(=O)n3cccc(C)c3nc21	2	7	-1	-4	-6	-2	/
CCOc1cc(/C=N/N=C/c2ccc(O)c(OCC)c2)ccc1O	6.4*	-1	7	0	1	-1	4
COc1c(F)cccc1C1=CC(=O)C[C@H](c2ccc3c(c2)OCO3)C1	7.1*	-6	-2	/	/	-1	3
CC(=O)c1sc(NC(=O)c2cccnc2Cl)nc1C	5.0*	10	0	-3	-2	-5	3
COc1ccc(C)cc1NC(=O)C(Sc1nnc(Nc2cc(C)ccc2OC)s1)c1ccccc1 (stereo unspecified)	5.2*	2	5	-4	-1	-2	1
CCOC(=O)c1cnc(SC)nc1Sc1ccccc1Cl	8.2*	7	-7	-3	-3	-5	3
CC(C)c1ccc(COC(=O)CN2C(=O)NC3(CCCCC3C)C2=O)cc1 (stereo unspecified)	1	1	-6	/	/	-1	/
COc1ccc(C2OC(CCc3ccccc3)CC3=C2C(=O)OC(C)(C)O3)cc1 (stereo unspecified)	0	/	/	/	/	-5	/
COc1ccc(C2CC(=O)C(c3ccccc3C)=CN2Cc2ccccc2)cc1 (stereo unspecified)	2	/	/	/	/	/	/
COc1ccc(C(C)=O)cc1CN1C(=O)NC2(CCCCC2)C1=O	-1	2	-1	-2	1	-5	/
SMILES	MsrA inhibitor	PKA-R1A act	PKA-R2B act	IMP-1 inh	VIM-2 inhibitor	MsrA act	MsrA inh confirm
c1ccc2c(c1)nc(N1CCCCCC1)c1nncn12	2	-8	6	/	/	-3	/
CCN1CCc2c(C#N)c(N3CCCCC3)nc(N3CCOCC3)c2C1	4.8*	-20	-18	0	2	-6	2
O=C(/C=C/c1ccc(O)c(O)c1)NC(=O)c1ccccc1O	6.3*	-13	1	-1	0	-6	4
COc1ccc(/C=C(\NC(=O)c2ccccc2)C(=O)N/N=C/c2ccncc2)cc1	5.0*	-3	-13	-2	-1	-5	6.0*
CN(C(=O)c1cccc(NC(=O)Cc2ccc(NC(=O)C3CCCN(S(=O)(=O)c4cccc([N+](=O)[O-])c4)C3)cc2)c1)C1CCCC1 (stereo unspecified)	0	4	-6	/	/	-1	/
CCCc1c(C(=O)N/N=C/c2ccc(C)o2)nnn1-c1nonc1N	5.0*	0	-5	/	/	-9	4.6*
COc1cc(NC(=O)Cc2ccccc2)c(C(=O)O)cc1OC	1	-6	1	1	-1	-1	/
Cc1cc(-c2nc3ncccc3o2)ccc1N	6.5*	-12	-1	-2	-1	-5	6.6*
O=S(=O)(CS(=O)(=O)c1ccccc1Br)c1ccccc1Br	1	/	/	/	/	/	/
COc1ccc(OC)c(CNC(=O)c2[nH]c(C(F)(F)F)nc2-c2ccccc2)c1	1	/	/	/	/	-8	/
CC(=O)N1CCN(C(=O)CSc2ncnc3sc(C)c(C)c23)CC1	0	-16	-1	/	/	-1	/
Cc1onc(-c2ccccc2)c1C(=O)N/N=C/c1ccc(O)c([N+](=O)[O-])c1	5.5*	1	-8	-2	-4	-7	4
CCCn1c(SC/C(O)=C(\C#N)c2nc3ccccc3[nH]2)n[nH]c1=O	4.7*	-4	-9	-4	-2	-5	2
Cc1cc(C)n2nc(C(F)(F)F)c(-c3ccccc3)c2n1	4.8*	1	-8	-2	-2	-1	0
CCOC(=O)/C(N=Nc1sc(C(=O)OCC)c(C)c1C(=O)OCC)=C(\C)O	/	/	/	-2	1	/	/
COc1ccccc1NS(=O)(=O)c1cc(-c2cnc(C3CC3)o2)ccc1C	0	0	-1	-2	1	-4	/
Cn1c2ccccc2c(=O)c2cc(C#Cc3ccsc3)ccc21	0	-9	-1	-2	-1	-3	/
O=c1cccc(-c2ccc3ccccc3c2)o1	5.0*	/	/	/	/	/	3
O=C(Nc1cc(S(=O)(=O)N2CCOCC2)ccc1OCC(F)(F)F)C1CCCC1	-1	-1	2	/	/	-6	/
COc1ccc(C(=O)N2CCN(c3cnn(-c4ccccc4)c(=O)c3Cl)CC2)cc1	4.7*	-14	-7	-2	-1	-5	1
Cc1cccc(-c2cc3nc(C)cc(NCCCN(C)C)n3n2)c1	2	-9	-11	-1	6	-7	/
O=C(CN1CCN(c2ccc(O)cc2)CC1)Nc1ccc(S(=O)(=O)N2CCCC2)cc1	3	-9	4	/	/	-6	/
O=C(CCS(=O)(=O)c1ccc(Cl)cc1)Nc1ccccc1Br	1	-8	-6	-3	-3	-1	/

Screening results: PubChem BioAssay, The Scripps Research Institute Molecular Screening Center
